Data as given in ChEMBL document CHEMBL3616459, “Antimicrobial peptides with potential for biofilm eradication: synthesis and structure activity relationship studies of battacin peptides” (J Med Chem, 2015).
In brackets after ≈: the same amount, converted by molar mass. Positions of bridges follow the written chain, without caps; N, C: chain ends. Non-standard residues stand in square brackets, D forms with d. Residues, ends and D or L forms follow the SMILES beside them. *: point of attachment. Myristoyl = CCCCCCCCCCCCCC(=O)*; X1 = CC(C)=CCC/C(C)=C/C(=O)*; dDab = NCC[C@@H](N)C(=O)O; X2 = CCC(C)CCC(O)CC(=O)*; Dab = NCC[C@H](N)C(=O)O

Columns and labels:
[1] = Hemolytic activity in mouse erythrocytes at 100 uM after 1 hr by spectrophotometry; format: ADME, cell-based, Erythrocyte; conditions: read-out: Activity
Summary of the method: (§1)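 100 μL peptide (1 μM–1 mM in Tris buffer) plus 100 μL cells, incubated 1 h at 37 °C, triplicates. After centrifugation, supernatant A540 read. Percent hemolysis calculated relative to buffer (0%) and 0.1% Triton X-100 (100%) controls.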

Erwinia amylovora [2] = assay: Antimicrobial activity against Erwinia amylovora 1501 after 24 hrs by spectrophotometry; format: functional; conditions: Erwinia amylovora, 1501, 24 h
Summary of the method: (§2)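 Broth microdilution in Luria broth. Overnight culture from a single colony, grown at 28 °C (Ea1501, Psa) or 37 °C (E. coli, S. aureus), adjusted to OD600 0.6. Peptide dissolved in LB with 0.5% acetic acid as a dilution series; 50 μL peptide plus 50 μL culture per well, triplicates.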

Erwinia amylovora [3] = assay: Antimicrobial activity against streptomycin-resistant Erwinia amylovora after 24 hrs by spectrophotometry; format: functional
Summary of the method: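 Broth microdilution in Luria broth; overnight culture grown at 28 °C, adjusted to OD600 0.6, mixed 1:1 with a dilution series of peptide prepared in LB containing 0.5% acetic acid. Three replicates per concentration.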

Escherichia coli = assay: Antimicrobial activity against Escherichia coli after 24 hrs by spectrophotometry; format: functional; summary of the method: as §2
[4] = Antimicrobial activity against Pseudomonas syringae pv. actinidiae 16027 after 24 hrs by spectrophotometry; format: functional; conditions: Pseudomonas syringae, 16027, 24 h; summary of the method: as §2
Pseudomonas aeruginosa = assay: Antimicrobial activity against Pseudomonas aeruginosa after 24 hrs by spectrophotometry; format: functional
Staphylococcus aureus = assay: Antimicrobial activity against Staphylococcus aureus after 24 hrs by spectrophotometry; format: functional; summary of the method: as §2
[5] = Hemolytic activity in mouse erythrocytes at 100 uM to 1 mM after 1 hr by spectrophotometry; format: ADME, cell-based, Erythrocyte; conditions: read-out: Activity; summary of the method: as §1

Compound | hemolysis at 1 h, 100 µM [1] [%] | MIC (Erwinia amylovora [2]) [µM] | MIC (Erwinia amylovora [3]) [µM] | MIC (Escherichia coli) [µM] | MIC [4] [µM] | MIC (Pseudomonas aeruginosa) [µM] | MIC (Staphylococcus aureus) [µM] | hemolysis at 1 h, 100 µM [5] [%]
CC(C)C[C@@H]1NC(=O)[C@H](CCN)NC(=O)[C@H](CCN)NC(=O)[C@@H](Cc2ccccc2)NC(=O)[C@H](CC(C)C)NC(=O)[C@H](CCN)NC(=O)[C@@H](NC(=O)[C@@H](CCN)NC(=O)OCC2c3ccccc3-c3ccccc32)CCNC1=O | 41 | 19 (≈ 20.8 µg/mL) | 32 (≈ 35.1 µg/mL) | 19 (≈ 20.8 µg/mL) | 19 (≈ 20.8 µg/mL) | 2 (≈ 2.19 µg/mL) | 2 (≈ 2.19 µg/mL) | 
CCC(C)CCC(=O)N[C@H](CCN)C(=O)N[C@H]1CCNC(=O)[C@H](CC(C)C)NC(=O)[C@H](CCN)NC(=O)[C@H](CCN)NC(=O)[C@@H](Cc2ccccc2)NC(=O)[C@H](CC(C)C)NC(=O)[C@H](CCN)NC1=O (some centres undefined) |  | 15 (≈ 14.8 µg/mL) | 25 (≈ 24.7 µg/mL) | 15 (≈ 14.8 µg/mL) | 5 (≈ 4.93 µg/mL) | 2.5 (≈ 2.47 µg/mL) | 101 (≈ 99.6 µg/mL) | 2.02
CC(C)=CCC/C(C)=C/C(=O)N[C@H](CCN)C(=O)N[C@H]1CCNC(=O)[C@H](CC(C)C)NC(=O)[C@H](CCN)NC(=O)[C@H](CCN)NC(=O)[C@@H](Cc2ccccc2)NC(=O)[C@H](CC(C)C)NC(=O)[C@H](CCN)NC1=O |  | 98 (≈ 100 µg/mL) | 488 (≈ 500 µg/mL) | 98 (≈ 100 µg/mL) | 49 (≈ 50.2 µg/mL) | 10 (≈ 10.2 µg/mL) | 98 (≈ 100 µg/mL) | 
CCCCCCCCCCCCCC(=O)N[C@H](CCN)C(=O)N[C@H]1CCNC(=O)[C@H](CC(C)C)NC(=O)[C@H](CCN)NC(=O)[C@H](CCN)NC(=O)[C@@H](Cc2ccccc2)NC(=O)[C@H](CC(C)C)NC(=O)[C@H](CCN)NC1=O |  | 92 (≈ 99.8 µg/mL) | 23 (≈ 24.9 µg/mL) | 92 (≈ 99.8 µg/mL) | 46 (≈ 49.9 µg/mL) | 92 (≈ 99.8 µg/mL) | 92 (≈ 99.8 µg/mL) | 
CCCCCCCCCCCCCC(=O)N[C@H](CCCCN)C(=O)N[C@H]1CCCCNC(=O)[C@H](CC(C)C)NC(=O)[C@H](CCCCN)NC(=O)[C@H](CCCCN)NC(=O)[C@@H](Cc2ccccc2)NC(=O)[C@H](CC(C)C)NC(=O)[C@H](CCCCN)NC1=O |  | 81 (≈ 99.2 µg/mL) | 20 (≈ 24.5 µg/mL) | 81 (≈ 99.2 µg/mL) | 12 (≈ 14.7 µg/mL) | 409 (≈ 501 µg/mL) | 81 (≈ 99.2 µg/mL) | 
CCC(C)CCC(=O)N[C@H](CCN)C(=O)N[C@@H](CCN)C(=O)N[C@@H](CCN)C(=O)N[C@@H](CC(C)C)C(=O)N[C@H](Cc1ccccc1)C(=O)N[C@@H](CCN)C(=O)N[C@@H](CCN)C(=O)N[C@@H](C)C(=O)O (some centres undefined) |  |  |  | 15 (≈ 14.4 µg/mL) | 10 (≈ 9.62 µg/mL) | 5 (≈ 4.81 µg/mL) | 5 (≈ 4.81 µg/mL) | 
CCC(C)CCC(=O)N[C@H](CCN)C(=O)N[C@@H](CCN)C(=O)N[C@@H](CCN)C(=O)N[C@@H](CC(C)C)C(=O)N[C@H](Cc1ccccc1)C(=O)N[C@@H](CCN)C(=O)N[C@@H](C)C(=O)N[C@@H](CC(C)C)C(=O)O (some centres undefined) |  |  |  | 5 (≈ 4.88 µg/mL) | 2.5 (≈ 2.44 µg/mL) | 5 (≈ 4.88 µg/mL) | 5 (≈ 4.88 µg/mL) | 
CCC(C)CCC(=O)N[C@H](CCN)C(=O)N[C@@H](CCN)C(=O)N[C@@H](CCN)C(=O)N[C@@H](CC(C)C)C(=O)N[C@H](Cc1ccccc1)C(=O)N[C@@H](C)C(=O)N[C@@H](CCN)C(=O)N[C@@H](CC(C)C)C(=O)O (some centres undefined) |  |  |  | 100 (≈ 97.5 µg/mL) | 100 (≈ 97.5 µg/mL) | 50 (≈ 48.8 µg/mL) | 500 (≈ 488 µg/mL) | 
CCC(C)CCC(=O)N[C@H](CCN)C(=O)N[C@@H](CCN)C(=O)N[C@@H](CCN)C(=O)N[C@@H](CC(C)C)C(=O)N[C@@H](C)C(=O)N[C@@H](CCN)C(=O)N[C@@H](CCN)C(=O)N[C@@H](CC(C)C)C(=O)O (some centres undefined) |  |  |  | 25 (≈ 23.2 µg/mL) | > 1000 | > 1000 | 25 (≈ 23.2 µg/mL) | 
CCC(C)CCC(=O)N[C@H](CCN)C(=O)N[C@@H](CCN)C(=O)N[C@@H](CCN)C(=O)N[C@@H](C)C(=O)N[C@H](Cc1ccccc1)C(=O)N[C@@H](CCN)C(=O)N[C@@H](CCN)C(=O)N[C@@H](CC(C)C)C(=O)O (some centres undefined) |  |  |  | 500 (≈ 481 µg/mL) | > 1000 | > 1000 | > 1000 | 
CCC(C)CCC(=O)N[C@H](CCN)C(=O)N[C@@H](CCN)C(=O)N[C@@H](C)C(=O)N[C@@H](CC(C)C)C(=O)N[C@H](Cc1ccccc1)C(=O)N[C@@H](CCN)C(=O)N[C@@H](CCN)C(=O)N[C@@H](CC(C)C)C(=O)O (some centres undefined) |  |  |  | 25 (≈ 24.4 µg/mL) | 25 (≈ 24.4 µg/mL) | 10 (≈ 9.75 µg/mL) | 25 (≈ 24.4 µg/mL) | 
CCC(C)CCC(=O)N[C@H](CCN)C(=O)N[C@@H](C)C(=O)N[C@@H](CCN)C(=O)N[C@@H](CC(C)C)C(=O)N[C@H](Cc1ccccc1)C(=O)N[C@@H](CCN)C(=O)N[C@@H](CCN)C(=O)N[C@@H](CC(C)C)C(=O)O (some centres undefined) |  |  |  | 25 (≈ 24.4 µg/mL) | 2.5 (≈ 2.44 µg/mL) | 2.5 (≈ 2.44 µg/mL) | 2.5 (≈ 2.44 µg/mL) | 
CCC(C)CCC(=O)N[C@@H](C)C(=O)N[C@@H](CCN)C(=O)N[C@@H](CCN)C(=O)N[C@@H](CC(C)C)C(=O)N[C@H](Cc1ccccc1)C(=O)N[C@@H](CCN)C(=O)N[C@@H](CCN)C(=O)N[C@@H](CC(C)C)C(=O)O (some centres undefined) |  |  |  | 500 (≈ 488 µg/mL) | 100 (≈ 97.5 µg/mL) | 25 (≈ 24.4 µg/mL) | > 1000 | 
CC(C)CCCC(=O)N[C@H](CCN)C(=O)N[C@@H](CCN)C(=O)N[C@@H](CC(C)C)C(=O)N[C@H](Cc1ccccc1)C(=O)N[C@@H](CCN)C(N)=O |  |  |  | 10 (≈ 6.9 µg/mL) | 1 (≈ 0.69 µg/mL) | 1 (≈ 0.69 µg/mL) | 2.5 (≈ 1.72 µg/mL) | 1.14
CC(C)C[C@H](NC(=O)[C@H](CCN)NC(=O)[C@H](CCN)NC(=O)[C@@H](Cc1ccccc1)NC(=O)[C@H](CC(C)C)NC(=O)[C@H](CCN)NC(=O)[C@H](CCN)NC(=O)[C@H](N)CCN)C(N)=O (H-[dDab][Dab][Dab]L[dF][Dab][Dab]L-NH2) |  |  |  | 100 (≈ 89.1 µg/mL) | 5 (≈ 4.46 µg/mL) | 2.5 (≈ 2.23 µg/mL) | > 1000 | 
CCCCCCCCCCCCCC(=O)N[C@H](CCN)C(=O)N[C@@H](CCN)C(=O)N[C@@H](CCN)C(=O)N[C@@H](CC(C)C)C(=O)N[C@H](Cc1ccccc1)C(=O)N[C@@H](CCN)C(=O)N[C@@H](CCN)C(=O)N[C@@H](CC(C)C)C(N)=O (Myristoyl-[dDab][Dab][Dab]L[dF][Dab][Dab]L-NH2) |  | 9 (≈ 9.91 µg/mL) | 14 (≈ 15.4 µg/mL) | 5 (≈ 5.51 µg/mL) | 14 (≈ 15.4 µg/mL) | 14 (≈ 15.4 µg/mL) | 5 (≈ 5.51 µg/mL) | 76.9
CCCCCCCCCCCCCC(=O)N[C@H](CCCCN)C(=O)N[C@@H](CCCCN)C(=O)N[C@@H](CCCCN)C(=O)N[C@@H](CC(C)C)C(=O)N[C@H](Cc1ccccc1)C(=O)N[C@@H](CCCCN)C(=O)N[C@@H](CCCCN)C(=O)N[C@@H](CC(C)C)C(N)=O (Myristoyl-[dK]KKL[dF]KKL-NH2) |  | 12 (≈ 14.9 µg/mL) | 12 (≈ 14.9 µg/mL) | 12 (≈ 14.9 µg/mL) | 12 (≈ 14.9 µg/mL) | 12 (≈ 14.9 µg/mL) | 1 (≈ 1.24 µg/mL) | 
CC(C)=CCC/C(C)=C/C(=O)N[C@H](CCN)C(=O)N[C@@H](CCN)C(=O)N[C@@H](CCN)C(=O)N[C@@H](CC(C)C)C(=O)N[C@H](Cc1ccccc1)C(=O)N[C@@H](CCN)C(=O)N[C@@H](CCN)C(=O)N[C@@H](CC(C)C)C(N)=O (X1-[dDab][Dab][Dab]L[dF][Dab][Dab]L-NH2) |  | 24 (≈ 25 µg/mL) | 48 (≈ 50 µg/mL) | 24 (≈ 25 µg/mL) | 14 (≈ 14.6 µg/mL) | 48 (≈ 50 µg/mL) | 48 (≈ 50 µg/mL) | 
CCC(C)CCC(O)CC(=O)N[C@H](CCN)C(=O)N[C@H]1CCNC(=O)[C@H](CC(C)C)NC(=O)[C@H](CCN)NC(=O)[C@H](CCN)NC(=O)[C@@H](Cc2ccccc2)NC(=O)[C@H](CC(C)C)NC(=O)[C@H](CCN)NC1=O (some centres undefined) (X2-[dDab][Dab][Dab]L[dF][Dab][Dab]L; lactam 2-C) |  | 24 (≈ 24.7 µg/mL) | 24 (≈ 24.7 µg/mL) | 10 (≈ 10.3 µg/mL) | 5 (≈ 5.15 µg/mL) | 5 (≈ 5.15 µg/mL) | > 50 | 
CN[C@@H]1[C@H](O[C@H]2[C@H](O[C@H]3[C@H](O)[C@@H](O)[C@H](N=C(N)N)[C@@H](O)[C@@H]3N=C(N)N)O[C@@H](C)[C@]2(O)C=O)O[C@@H](CO)[C@H](O)[C@H]1O [STREPTOMYCIN] |  | 1 (≈ 0.582 µg/mL) | 500 (≈ 291 µg/mL) | 1 (≈ 0.582 µg/mL) | 1 (≈ 0.582 µg/mL) |  |  | 
GENTAMICIN |  |  |  |  |  | < 1 | 2.5 | 
